Test results from ChEMBL document CHEMBL1158358, “Synthesis, antimicrobial and cytotoxic activities of some 5-arylidene-4-thioxo-thiazolidine-2-ones” (Eur J Med Chem, 2009).
Values after ≈ are worked out from the molar mass of the structure shown.

Experiments:
Assay type in all cases: functional
Escherichia coli = assay: Antimicrobial activity against Escherichia coli UFPEDA 224 at 300 ug/disk after 24 hrs by disk diffusion method; settings: UFPEDA 224, 24 h, read-out: IZ
In short: (§1)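 Preliminary screen by disk diffusion. Paper disks (6 mm) holding 300 µg of compound were placed on agar plates inoculated with a standardized microbial suspension. DMSO-only disks served as negative controls. A mean inhibition zone below 7 mm was scored as no sensitivity. Values are means, n = 3.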

HEp-2 [1] = assay: Cytotoxicity against human Hep2 cells at 5 ug/mL after 72 hrs by MTT assay; settings: HEp-2, 72 h, read-out: GI
In short: (§2)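 MTT antiproliferative assay. Cells were diluted to 10⁵ cells/mL in 96-well plates and preincubated for 24 h at 37 °C in humid 5% CO₂. Compounds or vincristine (reference) were then added. Formazan was dissolved and OD read at 540 nm, compared with medium-only control cells. Run in triplicate.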

Staphylococcus aureus [2] = assay: Antimicrobial activity against multidrug-resistant Staphylococcus aureus H.C. 21036 isolate after 20 hrs by twofold serial dilution technique; settings: H.C. 21036, 20 h
In short: (§3)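 Twofold serial dilution MIC in agar plates against Gram-positive strains and multidrug-resistant clinical isolates. Inoculum applied was 10⁵ CFU/plate. Plates with culture medium plus DMSO served as negative control. MIC was read after incubation at 35 °C for 20 h.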

Staphylococcus aureus [3] = assay: Antimicrobial activity against Staphylococcus aureus UFPEDA 01 at 300 ug/disk after 24 hrs by disk diffusion method; settings: UFPEDA 01, 24 h, read-out: IZ; in short: as §1
Staphylococcus aureus [4] = assay: Antimicrobial activity against multidrug-resistant Staphylococcus aureus H.C. 20489 isolate after 20 hrs by twofold serial dilution technique; settings: H.C. 20489, 20 h; in short: as §3
Bacillus subtilis [5] = assay: Antimicrobial activity against Bacillus subtilis UFPEDA 16 after 20 hrs by twofold serial dilution technique; settings: UFPEDA 16, 20 h
In short: (§4)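 MIC was determined by twofold serial dilution. Bacteria were tested in plates at 10⁵ CFU/plate and read after 20 h. C. albicans was tested in tubes at 10³ CFU/tube and read after 48 h. All incubations were at 35 °C. Medium plus DMSO served as the negative control.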

Enterococcus faecalis [6] = assay: Antimicrobial activity against Enterococcus faecalis UFPEDA 138 at 300 ug/disk after 24 hrs by disk diffusion method; settings: UFPEDA 138, 24 h, read-out: IZ; in short: as §1
Staphylococcus aureus [7] = assay: Antimicrobial activity against multidrug-resistant Staphylococcus aureus H.C. 21141 isolate after 20 hrs by twofold serial dilution technique; settings: H.C. 21141, 20 h; in short: as §3
NCI-H292 [8] = assay: Cytotoxicity against human NCI-H292 cells at 1.25 ug/mL after 72 hrs by MTT assay; settings: NCI-H292, 72 h, read-out: GI; in short: as §2
[9] = tested on: Mycolicibacterium smegmatis; assay: Antimicrobial activity against Mycobacterium smegmatis UFPEDA 71 at 300 ug/disk after 24 hrs by disk diffusion method; settings: UFPEDA 71, 24 h, read-out: IZ; in short: as §1
Pseudomonas aeruginosa = assay: Antimicrobial activity against Pseudomonas aeruginosa UFPEDA 39 at 300 ug/disk after 24 hrs by disk diffusion method; settings: UFPEDA 39, 24 h, read-out: IZ; in short: as §1
[10] = tested on: Mycolicibacterium smegmatis; assay: Antimicrobial activity against Mycobacterium smegmatis UFPEDA 71 after 20 hrs by twofold serial dilution technique; settings: UFPEDA 71, 20 h; in short: as §4
Micrococcus luteus [11] = assay: Antimicrobial activity against Micrococcus luteus UFPEDA 06 at 300 ug/disk after 24 hrs by disk diffusion method; settings: UFPEDA 06, 24 h, read-out: IZ; in short: as §1
Enterococcus faecalis [12] = assay: Antimicrobial activity against multidrug-resistant Enterococcus faecalis H.C. 24962 isolate after 20 hrs by twofold serial dilution technique; settings: H.C. 24962, 20 h; in short: as §3
Staphylococcus aureus [13] = assay: Antimicrobial activity against multidrug-resistant Staphylococcus aureus H.C. 20794 isolate after 20 hrs by twofold serial dilution technique; settings: H.C. 20794, 20 h; in short: as §3
Staphylococcus [14] = assay: Antimicrobial activity against coagulase-negative Staphylococcus H.A.M. 338 isolate after 20 hrs by twofold serial dilution technique; settings: H.A.M. 338, 20 h; in short: as §4
Staphylococcus aureus [15] = assay: Antimicrobial activity against Staphylococcus aureus UFPEDA 01 after 20 hrs by twofold serial dilution technique; settings: UFPEDA 01, 20 h; in short: as §3
NCI-H292 [16] = assay: Cytotoxicity against human NCI-H292 cells at 2.5 ug/mL after 72 hrs by MTT assay; settings: NCI-H292, 72 h, read-out: GI; in short: as §2
Serratia marcescens = assay: Antimicrobial activity against Serratia marcescens UFPEDA 398 at 300 ug/disk after 24 hrs by disk diffusion method; settings: UFPEDA 398, 24 h, read-out: IZ; in short: as §1
Enterococcus faecalis [17] = assay: Antimicrobial activity against multidrug-resistant Enterococcus faecalis H.C. 24708 isolate after 20 hrs by twofold serial dilution technique; settings: H.C. 24708, 20 h; in short: as §3
HEp-2 [18] = assay: Cytotoxicity against human Hep2 cells at 1.25 ug/mL after 72 hrs by MTT assay; settings: HEp-2, 72 h, read-out: GI; in short: as §2
HEp-2 [19] = assay: Cytotoxicity against human Hep2 cells at 10 ug/mL after 72 hrs by MTT assay; settings: HEp-2, 72 h, read-out: GI; in short: as §2
Candida albicans [20] = assay: Antimicrobial activity against Candida albicans UFPEDA 1007 at 300 ug/disk after 48 hrs by disk diffusion method; settings: UFPEDA 1007, 48 h, read-out: IZ; in short: as §1
Staphylococcus aureus [21] = assay: Antimicrobial activity against multidrug-resistant Staphylococcus aureus H.C. 20905 isolate after 20 hrs by twofold serial dilution technique; settings: H.C. 20905, 20 h; in short: as §3
Staphylococcus aureus [22] = assay: Antimicrobial activity against multidrug-resistant Staphylococcus aureus H.C. 20981 isolate after 20 hrs by twofold serial dilution technique; settings: H.C. 20981, 20 h; in short: as §3
HEp-2 [23] = assay: Cytotoxicity against human Hep2 cells at 2.5 ug/mL after 72 hrs by MTT assay; settings: HEp-2, 72 h, read-out: GI; in short: as §2
Candida albicans [24] = assay: Antimicrobial activity against Candida albicans UFPEDA 1007 after 48 hrs by twofold serial dilution technique; settings: UFPEDA 1007, 48 h; in short: as §4
Bacillus subtilis [25] = assay: Antimicrobial activity against Bacillus subtilis UFPEDA 16 at 300 ug/disk after 24 hrs by disk diffusion method; settings: UFPEDA 16, 24 h, read-out: IZ; in short: as §1
Enterococcus faecalis [26] = assay: Antimicrobial activity against multidrug-resistant Enterococcus faecalis H.C. 21944 isolate after 20 hrs by twofold serial dilution technique; settings: H.C. 21944, 20 h; in short: as §3
Enterococcus faecalis [27] = assay: Antimicrobial activity against Enterococcus faecalis UFPEDA 138 after 20 hrs by twofold serial dilution technique; settings: UFPEDA 138, 20 h; in short: as §4
Enterococcus faecalis [28] = assay: Antimicrobial activity against multidrug-resistant Enterococcus faecalis H.C. 21752 isolate after 20 hrs by twofold serial dilution technique; settings: H.C. 21752, 20 h; in short: as §3
Staphylococcus [29] = assay: Antimicrobial activity against coagulase-negative Staphylococcus H.A.M. 278 isolate after 20 hrs by twofold serial dilution technique; settings: H.A.M. 278, 20 h; in short: as §4
NCI-H292 [30] = assay: Cytotoxicity against human NCI-H292 cells at 10 ug/mL after 72 hrs by MTT assay; settings: NCI-H292, 72 h, read-out: GI; in short: as §2
NCI-H292 [31] = assay: Cytotoxicity against human NCI-H292 cells at 5 ug/mL after 72 hrs by MTT assay; settings: NCI-H292, 72 h, read-out: GI; in short: as §2
Micrococcus luteus [32] = assay: Antimicrobial activity against Micrococcus luteus UFPEDA 06 after 20 hrs by twofold serial dilution technique; settings: UFPEDA 06, 20 h; in short: as §4

Row | Structure (SMILES) | zone of inhibition at 300 µg/disc (Escherichia coli) [mm] | inhibition of growth at 5 µg/mL (HEp-2 [1]) [%] | MIC (Staphylococcus aureus [2]) [µg/mL] | zone of inhibition at 300 µg/disc (Staphylococcus aureus [3]) [mm] | MIC (Staphylococcus aureus [4]) [µg/mL] | MIC (Bacillus subtilis [5]) [µg/mL] | zone of inhibition at 300 µg/disc (Enterococcus faecalis [6]) [mm] | MIC (Staphylococcus aureus [7]) [µg/mL] | inhibition of growth at 1.25 µg/mL (NCI-H292 [8]) [%] | zone of inhibition at 300 µg/disc [9] [mm] | zone of inhibition at 300 µg/disc (Pseudomonas aeruginosa) [mm] | MIC [10] [µg/mL] | zone of inhibition at 300 µg/disc (Micrococcus luteus [11]) [mm] | MIC (Enterococcus faecalis [12]) [µg/mL] | MIC (Staphylococcus aureus [13]) [µg/mL] | MIC (Staphylococcus [14]) [µg/mL] | MIC (Staphylococcus aureus [15]) [µg/mL] | inhibition of growth at 2.5 µg/mL (NCI-H292 [16]) [%] | zone of inhibition at 300 µg/disc (Serratia marcescens) [mm] | MIC (Enterococcus faecalis [17]) [µg/mL] | further results
1 | O=C1NC(=S)/C(=C/c2ccc(F)cc2)S1 | < 7 | 20.6 | 2 (≈ 8.36 µM) | 29 | 2 (≈ 8.36 µM) | 16 (≈ 66.9 µM) | 24 | 32 (≈ 134 µM) | 7.32 | 25 | < 7 | 16 (≈ 66.9 µM) | 29 | 16 (≈ 66.9 µM) | 2 (≈ 8.36 µM) | 32 (≈ 134 µM) | 4 (≈ 16.7 µM) | 17.5 | < 7 | 16 (≈ 66.9 µM) | inhibition of growth at 1.25 µg/mL (HEp-2 [18]): -10.8%; inhibition of growth at 10 µg/mL (HEp-2 [19]): 30.1%; zone of inhibition at 300 µg/disc (Candida albicans [20]): 17 mm; MIC (Staphylococcus aureus [21]): 2 µg/mL (≈ 8.36 µM); MIC (Staphylococcus aureus [22]): 4 µg/mL (≈ 16.7 µM); inhibition of growth at 2.5 µg/mL (HEp-2 [23]): -4.51%; MIC (Candida albicans [24]): 32 µg/mL (≈ 134 µM); zone of inhibition at 300 µg/disc (Bacillus subtilis [25]): 26 mm; MIC (Enterococcus faecalis [26]): 32 µg/mL (≈ 134 µM); MIC (Enterococcus faecalis [27]): 32 µg/mL (≈ 134 µM); MIC (Enterococcus faecalis [28]): 32 µg/mL (≈ 134 µM); MIC (Staphylococcus [29]): 32 µg/mL (≈ 134 µM); inhibition of growth at 10 µg/mL (NCI-H292 [30]): 38%; inhibition of growth at 5 µg/mL (NCI-H292 [31]): 31.6%; MIC (Micrococcus luteus [32]): 16 µg/mL (≈ 66.9 µM)
2 | O=C1NC(=S)/C(=C/c2cccc(F)c2)S1 | < 7 | 19.8 | 2 (≈ 8.36 µM) | 28 | 2 (≈ 8.36 µM) | 16 (≈ 66.9 µM) | 22 | 16 (≈ 66.9 µM) | 2.1 | 20 | < 7 | 32 (≈ 134 µM) | 27 | 8 (≈ 33.4 µM) | 2 (≈ 8.36 µM) | 16 (≈ 66.9 µM) | 4 (≈ 16.7 µM) | 3.43 | < 7 | 8 (≈ 33.4 µM) | inhibition of growth at 1.25 µg/mL (HEp-2 [18]): 0.84%; inhibition of growth at 10 µg/mL (HEp-2 [19]): 20.9%; zone of inhibition at 300 µg/disc (Candida albicans [20]): 16 mm; MIC (Staphylococcus aureus [21]): 2 µg/mL (≈ 8.36 µM); MIC (Staphylococcus aureus [22]): 2 µg/mL (≈ 8.36 µM); inhibition of growth at 2.5 µg/mL (HEp-2 [23]): 7.03%; MIC (Candida albicans [24]): 64 µg/mL (≈ 267 µM); zone of inhibition at 300 µg/disc (Bacillus subtilis [25]): 20 mm; MIC (Enterococcus faecalis [26]): 8 µg/mL (≈ 33.4 µM); MIC (Enterococcus faecalis [27]): 32 µg/mL (≈ 134 µM); MIC (Enterococcus faecalis [28]): 16 µg/mL (≈ 66.9 µM); MIC (Staphylococcus [29]): 16 µg/mL (≈ 66.9 µM); inhibition of growth at 10 µg/mL (NCI-H292 [30]): 26.8%; inhibition of growth at 5 µg/mL (NCI-H292 [31]): 13.1%; MIC (Micrococcus luteus [32]): 16 µg/mL (≈ 66.9 µM)
